Screens deposited in PubChem by several laboratories.
Compounds with a hit are over-represented: about 1.8% of the library has one in this group of screens.
ABHD4 inh = inhibitors of mouse ABHD4 | Q8VD66 | purified mABHD4, FP-Rh probe fluorescence polarization | inhibition, % at 8.92 µM | 370,000 compounds, 0.54% hits;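 active means inhibition exceeding the mean over every tested compound plus 3 SD, cut at about 30% in these data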;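 further: 0% = plate median of compound wells and 100% = S159A mutant with DMSO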
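System: mouse ABHD4 enzyme, wild type / Medium: HEPES pH 7.0, NaCl, Pluronic buffer / Reagent: FP-Rh activity-based fluorescent probe / Control set: S159A mutant high control, sample median low control / Detection: fluorescence polarization with parallel and perpendicular emission, 525/598 nm / Schedule: 45 min + 60 min at 25 °C / Compound dosing: 8.92 µM, single dose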
TCR-CD3 inh = human TCR-CD3 binding inhibition; TAMRA-labeled TCR probe fluorescence, biochemical; inhibition, % at 9.4 µM; 360,000 compounds, 0.37% hits; in the data active means inhibition above about 19%;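 further: recombinant mutant TCR 2C K166C tagged with TAMRA read by polarization; 0% = receptor in buffer alone and 100% = receptor with positive control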
SIAE primary = inhibitors of human sialic acid acetylesterase SIAE; Q9HAT2; SIAE FP-Rh probe binding, fluorescence polarization; inhibition, % at 9.66 µM; 370,000 compounds, 0.69% hits;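 active means inhibition above a cutoff: mean of compounds within the control limits plus 3 SD of those, cut at about 17% in these data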;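 further: 0% = plate median of compound wells and 100% = probe without SIAE protein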
Target sequence (Q9HAT2 whole entry, looked up): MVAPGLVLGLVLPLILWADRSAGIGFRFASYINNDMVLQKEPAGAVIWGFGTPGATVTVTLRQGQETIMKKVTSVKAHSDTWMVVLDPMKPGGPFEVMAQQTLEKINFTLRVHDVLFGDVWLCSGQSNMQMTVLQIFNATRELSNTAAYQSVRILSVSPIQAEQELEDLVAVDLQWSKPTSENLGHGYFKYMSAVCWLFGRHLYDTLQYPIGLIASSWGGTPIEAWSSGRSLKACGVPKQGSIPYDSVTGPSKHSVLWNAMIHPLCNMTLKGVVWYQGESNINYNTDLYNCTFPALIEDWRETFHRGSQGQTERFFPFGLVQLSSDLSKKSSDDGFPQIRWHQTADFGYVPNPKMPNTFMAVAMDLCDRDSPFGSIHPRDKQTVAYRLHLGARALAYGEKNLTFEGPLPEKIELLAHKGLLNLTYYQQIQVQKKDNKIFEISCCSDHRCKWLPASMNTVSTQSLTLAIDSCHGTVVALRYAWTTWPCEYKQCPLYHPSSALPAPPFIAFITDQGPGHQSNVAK
ARNT-TACC3 inh = ARNT/TACC3 interaction disruption; Q9Y6A5; AlphaScreen His-ARNT PAS-B/GST-TACC3 binding, luminescence; TACC3 fragment carries E629A point mutation; inhibition, % at 9.99 µM; 390,000 compounds, 0.66% hits; AID 623870;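 active means mean inhibition of replicates at least 50% and at least half of replicates each reaching 50%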;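 further: 0% = complete ARNT plus TACC3 wells and 100% = ARNT alone without TACC3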
HTRA1 inhibitor = blocks human HTRA1 serine peptidase; Q92743; inhibition, % at 5.96 µM; 340,000 compounds, 0.5% hits; recombinant HTRA1, FP-rhodamine activity-based probe, fluorescence polarization; AID 504803; in the data active means inhibition above about 36%;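 further: 0% = enzyme with DMSO and 100% = wells lacking enzyme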
* marks the source's active call; other numbers are inactive results; . = not tested or not shown; + = active, no number.

SMILES	ABHD4 inh	TCR-CD3 inh	SIAE primary	ARNT-TACC3 inh	HTRA1 inhibitor
O=S(=O)(N[C@H]1CC[C@H](CCn2cc(-c3ccccc3F)nn2)O[C@@H]1CO)c1ccc(Cl)cc1	.	.	.	-1	.
CCN(CC)c1ccc(C=Nc2cccnc2Cl)c(O)c1	11	10	-1	+	-3
O=C(C[C@@H]1C[C@H]2c3cc(NC(=O)Nc4ccccc4)ccc3O[C@H]2[C@@H](CO)O1)NCC(F)(F)F	.	.	.	-6	.
CN(C)CCCNC(=O)C[C@@H]1CC[C@@H](NC(=O)Cc2cccnc2)[C@H](CO)O1	.	.	.	4	.
CC(C)Oc1cccc(C(=O)NC(=S)Nc2cccc(NC(=O)c3ccccc3Cl)c2)c1	-10	-9	-71	49*	-11
COc1ccc(S(=O)(=O)N(C)C[C@H]2Oc3ccc(NC(=O)Nc4ccc5c(c4)OCO5)cc3C(=O)N([C@H](C)CO)C[C@H]2C)cc1	.	.	.	9	.
CCN1C(=O)CSC1=Nc1ccc(Cl)c(Cl)c1	-1	-3	-2	+	-1
CS(=O)(=O)N1[C@@H](C#N)[C@H](c2ccc(-c3ccccc3F)cc2)[C@@H]1CO	.	.	.	-31	.
COc1ccc(NC(=O)Nc2ccc3c(c2)[C@@H]2C[C@H](CC(=O)NCc4ccccc4F)O[C@@H](CO)[C@@H]2O3)cc1	.	.	.	-9	.
Oc1c(Cl)cc(CN2CCCCC2)c2cccnc12	.	.	.	77*	46*
O=C(Nc1ccc(Cl)cc1)Nc1ccc2c(c1)N1CCN=C1S2	5	-15	19*	19	10
CO[C@@H]1CN(C)C(=O)c2ccc(NC(=O)c3ccccc3)cc2OC[C@H](C)N(C(=O)C2CC2)C[C@H]1C	.	.	.	-9	.
O=C(NCC1CCCO1)C(=O)N/N=C/c1cc(Cl)ccc1O (stereo unspecified)	2	4	-6	46*	4
N[C@@H](C(=O)N[C@@H]1C(=O)N2C(C(=O)O)=C(Cl)CS[C@H]12)c1ccccc1	12	14	3	40*	-5
O=C(CN1CCOCC1)NCC[C@H]1CC[C@@H](NC(=O)Nc2ccccc2)[C@@H](CO)O1	.	.	.	-2	.
COc1ccccc1CNC(=O)COC(=O)c1ccc([N+](=O)[O-])o1	4	-3	-1	7	16
CCCOC(=O)C1C2C=CC3(CN(c4ccc(Cl)c(F)c4)C(=O)C13)O2 (stereo unspecified)	-1	-5	49*	.	2
COCCCNC(=S)NNC(=O)c1ccccc1Br	-3	-1	2	1	-1
O=C1C=C(Nc2cccnc2)c2ccccc2C1=O	27	2	5	35*	11
Cc1ccccc1Nc1c(-c2ccncc2)nc2ccc(Br)cn12	-3	2	-1	.	-24
O=C(NCc1cccc(F)c1)[C@@H]1[C@@H](CO)[C@@H]2Cn3c(cccc3=O)[C@H]1N2C(=O)c1cnccn1	.	.	.	+	.
C[C@@H]1CN([C@@H](C)CO)C(=O)Cc2cc(NC(=O)Nc3ccc4c(c3)OCO4)ccc2O[C@H]1CN(C)C	.	.	.	-6	.
CO[C@@H]1CN(C)C(=O)c2cc(NC(=O)C3CC3)ccc2OC[C@H](C)N(C)C[C@H]1C	.	.	.	-5	.
Oc1cc(NCc2ccc(Cl)cc2)cc2cccnc12	7	2	8	37*	20
CCOc1cc(C2NC(=O)NC(C)=C2C(=O)OCc2ccccc2)ccc1O (stereo unspecified)	-3	-1	0	44*	-5
SMILES	ABHD4 inh	TCR-CD3 inh	SIAE primary	ARNT-TACC3 inh	HTRA1 inhibitor
C[C@H]1CN([C@@H](C)CO)C(=O)c2cc(NC(=O)c3ccncc3)ccc2O[C@@H]1CN(C)S(=O)(=O)c1cn(C)cn1	.	.	.	-7	.
O=C(CSc1cn(CCNC(=O)c2ccccc2)c2ccccc12)NCc1ccco1	-1	1	18*	1	-11
CCN(C(C)=O)c1cnc(C=NNC(N)=S)c2ccccc12	7	5	-2	86*	-6
CC(C)(C)NC(=O)CCN(/N=C/c1ccncc1)C1=NS(=O)(=O)c2ccccc21	-3	5	3	63*	4
CCOC(=O)c1cnc(-n2nc(C)cc2C)nc1N1CCOCC1	6	-1	-2	50*	-2
O=C(Nc1ccc2c(c1)[C@@H]1C[C@H](CC(=O)N3CCc4ccccc4C3)O[C@H](CO)[C@@H]1O2)c1ccc2c(c1)OCO2	.	.	.	48*	.
NS(=O)(=O)c1cccc(NC(=O)COC(=O)c2ccccc2C(=O)c2ccccc2)c1	-5	-3	-3	.	1
CCOC(=O)c1c(N)sc(C(=O)N2CCCCC2)c1C	6	0	3	47*	1
C/C(CC(=O)Nc1cc(C)ccn1)=N\NC(=O)c1cccc(C)c1	0	-6	-3	26	-1
COCCNC(=S)Nc1cc(OC)c(OC)cc1C#N	0	-2	-1	50*	3
O=C(NCC[C@H]1CC[C@@H](NS(=O)(=O)c2ccc(Oc3ccccc3)cc2)[C@H](CO)O1)C1CC1	.	.	.	-6	.
CCOC(=O)C(=O)NCc1ccc(/C=C2/N=C(C)C(C(=O)OCC)=C2O)o1	15	6	3	2	8
O=S(=O)(O)c1cc(O)c2c(O)c(N=Nc3cc(Cl)ccc3O)c(S(=O)(=O)O)cc2c1	.	.	.	69*	31
NC(=O)C1CCN(c2nc(-c3ccc(N)cc3)cs2)CC1	7	.	-5	.	.
COc1ccc(S(=O)(=O)N(C)C[C@@H]2OCCCC[C@@H](C)Oc3ccc(NC(=O)CCCN(C)C)cc3C(=O)N([C@@H](C)CO)C[C@H]2C)cc1	.	.	.	-12	.
COC(=O)c1ccc(C2Nc3ccc(/C(C)=N/NC(=O)C(OC)c4ccccc4)cc3C3C=CCC32)cc1 (stereo unspecified)	14	1	22*	-1	21
C/C=C/c1cccc(-c2nc(C(=O)NCc3ccncc3)cc3c2[C@H](CCO)N([S@@](=O)C(C)(C)C)C3)c1	.	.	.	52*	.
Cc1noc(C)c1NC(=O)N(C)C[C@@H]1OCCCC[C@H](C)Oc2ccc(NC(=O)Nc3ccc(F)cc3)cc2C(=O)N([C@@H](C)CO)C[C@@H]1C	.	.	.	-7	.
COc1ccc(CNC(=O)C[C@@H]2CC[C@H]3[C@@H](COc4ccc(NC(=O)C5CC5)cc4C(=O)N3C)O2)cc1	.	.	.	+	.
O=C(O)CCN1C(=O)/C(=C/c2ccc(-c3nc4ccccc4s3)o2)SC1=S	27	9	-10	64*	8
CC(C)NC(=O)Nc1ccc2c(c1)C(=O)N([C@H](C)CO)C[C@@H](C)[C@H](CN(C)C(=O)CCC(F)(F)F)OCCCC[C@@H](C)O2	.	.	.	-5	.
Cc1ccc(S(=O)(=O)N2CCC(C(=O)NCCN3CCOCC3)CC2)cc1C	-2	-3	10	-4	3
Cc1cccc(Oc2ncnc(N)c2[N+](=O)[O-])c1C	4	1	3	-32	2
Cc1cc(C)n(CC(=O)N/N=C/c2cc([N+](=O)[O-])ccc2O)n1	6	0	1	72*	7
COCC(=O)Nc1ccc2c(c1)C(=O)N(C)[C@@H]1CC[C@H](CC(=O)NCC3CCCCC3)O[C@@H]1CO2	.	.	.	-7	.
O=C(Cn1nc2ccccc2n1)N/N=C/c1cc(Cl)cc([N+](=O)[O-])c1O	9	56*	3	0	15
Cc1cccc(S(=O)(=O)N[C@H]2CC[C@@H](CCNC(=O)CCN3CCCCC3)O[C@@H]2CO)c1	.	.	.	2	.
COCCNC(=O)C[C@@H]1CC[C@H]2[C@@H](COc3ccc(NC(=O)C4CCCC4)cc3C(=O)N2C)O1	.	.	.	-10	.
c1ccc2sc(Nc3nc4cc5c(cc4s3)OCO5)nc2c1	7	-8	7	4	-3
